The list is not random: actives were taken first. Their share in the collection is about 7.1%.
HCT116 bCat-KO: beta-catenin-lacking colon tumor cell growth suppression; AID 818; HCT116 beta-catenin knockout viability, CellTiter-Glo, 60 h; hits give low values; viability, % at 10 µM; 140,000 tested, 1.5% active;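 active = viability at or under a set limit, the compound median less 4 SD, cut at about 6% in these data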;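 also: 0% = Hyamine 1622 control at 20 µM and 100% = untreated cell control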
H69AR growth 86K: growth inhibitors of human H69AR lung tumor cells; H69AR lung tumor viability, ATP luminescence, 72 h; hits give low values; viability, % at 10 µM; 85,000 tested, 6% active;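 active = viability at or below 40%; inactive = viability above 40%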;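 also: multidrug resistant small cell line overexpressing MRP-1 efflux transporter; 100% = mean luminescence of untreated control wells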
HUVEC inhibit: inhibitors of human endothelial cell proliferation; 86,000 tested, 1.1% active; HUVEC proliferation, CellTiter-Glo luminescence, 72 h; hits give low values; AID 648; viability, % at 10 µM (by protocol);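 active = viability at or below 30%; inactive = viability above 30%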;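 also: 100% = median luminescence of DMSO-only cell control wells on each plate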
Cav3 T inh: inhibitors of human Cav3.2 T-type calcium channel. O95180. Cav3.2-expressing cells, Fluo-4 calcium fluorescence FDSS; hits give low values. B-score at 10 µM. 100,000 tested, 4% active;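 active = single-dose well whose peak fluorescence ratio is a statistical outlier from its plate by either plate-standardised score or position-corrected B-score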
Lung fibro prol: blocks proliferation of human lung fibroblasts | viability, % at 10 µM | LL 47 human lung fibroblast viability, ATP luminescence; hits give low values | 85,000 tested, 1.1% active;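 active = viability at or below 50% in the single dose screen; inactive = viability above 50%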;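 also: compound exposure lasted 72 h before the ATP readout; 100% = median luminescence of untreated cell-only wells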
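Test system: LL 47 human lung fibroblasts / Incubation: 72 h compound exposure at 37 °C after overnight plating / Technique: luminescent ATP detection, CellTiter-Glo / Compound dosing: 0.1% DMSO in all compound wells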
PTEN del growth: growth suppressors of cells with PTEN tumor suppressor deletion; 140,000 tested, 1.2% active; HCT116 PTEN-null viability, CellTiter-Glo, 60 h; hits give low values; viability, % at 10 µM; AID 827;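 active = viability at or below a set limit, 4 SD under the median of all tested compounds, cut at about 3.7% in these data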;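 also: PTEN knockout HCT116 line with beta catenin targeted HCT116 as companion control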
* marks the source's active call; other numbers are inactive results; . = no result shown.

SMILES	HCT116 bCat-KO	H69AR growth 86K	HUVEC inhibit	Cav3 T inh	Lung fibro prol	PTEN del growth
CC1CC(C)CN(C(=O)c2ccccc2Nc2ccc(SC(F)F)cc2)C1 (centres undefined)	31.8	95.2	76.3	-4.2*	95.7	44.8
O=C(CSc1nc(-c2ccco2)cc(C(F)(F)F)n1)Nc1ccc(C(=O)N2CCOCC2)cc1	91.6	78.3	101.5	0.974	108.2	86.1
CCOc1ccc(CC(=O)Nc2c(C(N)=O)oc3ccc(Br)cc23)cc1OCC	55.1	36.5*	98.8	-0.131	91.8	53.5
CCOC(=O)Cc1ccc2sc(-c3ccccc3)nc2c1	78.7	.	.	.	.	88.9
Nc1c(C(=O)NC2CCCCC2)c2nc3ccccc3nc2n1/N=C/c1ccco1	.	26.5*	49.8	.	75.9	.
CN(c1ccccc1)S(=O)(=O)c1cccc(NC(=O)Cn2cnc3ccccc3c2=O)c1	69.0	83.4	104.3	-7.05*	87.8	70.6
COC(=O)c1ccc(NC(=S)NC2CC3CCC2C3)cc1 (centres undefined)	87.7	.	.	.	.	85.8
CC(=O)/C=C/n1c(=S)oc2ccccc21	5.3*	.	.	.	.	4.6
Cc1nn2c(c1-c1ccc(Cl)cc1)N=C(c1ccco1)CC2c1ccccc1 (centres undefined)	80.9	64.6	91.0	-2.76	86.8	83.0
Cn1cccc1Cc1nnc(SCC(=O)N2CCc3ccccc32)n1-c1ccc(F)cc1	96.5	83.3	81.2	-1.49	85.4	90.1
NC(=O)c1ncc(C(F)(F)F)cc1Oc1ccc(C(F)(F)F)cc1	103.0	110.3	96.7	0.507	105.9	93.0
CC1=C(C(=O)OC(C)C)C(c2cccs2)C(C(=O)OC(C)C)=C(C)N1	83.0	.	.	.	.	81.0
COC(=O)CSc1nc2c(c(-c3ccco3)c1C#N)CCCC2	94.3	48.5	92.6	-0.0112	103.3	90.5
C/C(=N/NC(=O)c1cc2ccccc2cc1O)C1C(=O)c2ccccc2C1=O	57.9	35.9*	62.7	-5.91*	74.8	76.0
Cc1ccc(C2CC(c3ccc(Cl)cc3)=NNC2=O)cc1 (centres undefined)	96.6	99.8	123.1	-2.3	104.3	90.0
Cc1ccc(/C(O)=C2\C(=O)C(=O)N(c3cc(C)on3)C2c2cccc(Br)c2)cc1 (centres undefined)	92.3	.	85.1	-3.74*	100.1	91.1
COc1ccc2c(c1OC)C(=O)N1c3ccccc3C(=O)N(c3ccc(F)cc3)C21 (centres undefined)	61.1	11.8*	88.2	-1.76	93.2	75.3
Cc1ccc(NC(=O)N2C(=O)C3(OCCO3)c3ccccc32)cc1	97.3	.	97.0	0.699	97.6	95.4
Cc1ccc(NC(=O)NC2=N/C(=C(/C#N)C(=O)N3CCCC3)c3ccccc32)cc1	.	36.8*	105.0	-2.23	109.5	.
Cc1cc(N2CCOCC2)ccc1/C=C\[N+](=O)[O-]	4.4*	.	.	.	.	10.0
Cc1cc(C)cc(Cn2ncc(Cl)c(Cl)c2=O)c1	1.9*	.	.	.	.	1.6*
Cc1cc(Nc2ccccc2)n(-c2ccccc2)n1	91.0	103.9	88.8	-8.36*	94.8	89.5
CC(=O)c1ccc(NC(=S)NC(=O)c2c(Cl)c(C)nn2C)cc1	99.0	.	.	.	.	99.5
COc1ccc(S(=O)(=O)Nc2cc(C)c(O)c(S(=O)(=O)c3ccccc3)c2)cc1	96.0	107.2	85.4	-5.07*	95.2	102.9
CCCCn1c(=N)n(CC(O)COc2cccc(C)c2)c2ccccc21 (centres undefined)	1.7*	1.6*	87.4	.	70.0	1.5*
SMILES	HCT116 bCat-KO	H69AR growth 86K	HUVEC inhibit	Cav3 T inh	Lung fibro prol	PTEN del growth
COCCn1c(=NC(=O)/C=C/c2ccccc2)sc2cc(NC(C)=O)ccc21	88.6	.	.	.	.	89.4
Cc1cc(C)c(S(=O)(=O)n2cnc3ccccc32)c(C)c1	101.7	101.8	102.5	0.625	104.5	102.3
Brc1ccccc1-c1csnn1	97.5	.	.	.	.	93.9
Cc1cccc(N2CCN(C(c3cccs3)c3nnnn3C(C)(C)C)CC2)c1C (centres undefined)	57.7	97.4	113.0	-6.36*	85.0	48.5
COC(=O)c1sc(N)c(C(=O)OC)c1COC(=O)c1c(C)noc1C	24.0	18.8*	66.6	-2.27	54.2	21.6
CC1(C)Cc2c(sc(/N=C/N3CCCC3)c2C#N)C(C)(C)N1	95.0	92.8	93.6	0.803	97.3	102.2
O=C(Nc1ccc(S(=O)(=O)Nc2nccs2)cc1)/C(=C/c1ccccc1Cl)NC(=O)c1ccccc1	93.4	.	.	.	.	96.5
O=C(Oc1ccccc1/C=C\C(=O)c1cc2ccccc2o1)c1ccccc1	2.3*	.	.	.	.	2.4*
O/N=C1\CCCc2ccc(Cl)cc21	120.2	.	.	.	.	95.5
CCOC(=O)C1=C(C)N=c2s/c(=C/c3ccco3)c(=O)n2C1c1cccc(OC)c1 (centres undefined)	90.3	90.4	113.2	-2.36	100.1	89.3
COC(=O)[C@@]1(Cc2ccc(OC)cc2)[C@@H]2C(=CC(=O)[C@H]2CC(=O)C(=O)N2CCCC2)CN1C(=O)c1ccccc1	1.9*	.	.	1.57	.	2.0*
CCC1Sc2ccccc2N(CC(=O)NCc2ccc3c(c2)OCO3)C1=O (centres undefined)	83.2	94.1	83.5	-0.0445	99.7	95.3
Cc1nn(Cc2ccc(Cl)cc2)c(C)c1NC(=O)c1cc(-c2ccc3c(c2)OCO3)on1	91.9	81.4	49.2	-3.13	104.9	83.5
Cc1nn(Cc2ccc(Cl)cc2Cl)c(C)c1NC(=O)CCl	10.7	1.6*	75.0	0.703	23.2*	9.1
CCOC(=O)c1nnn(CC(=O)N2N=C(c3ccc(Cl)cc3)CC2c2ccc(OC)cc2)c1C(=O)OCC (centres undefined)	85.6	73.7	79.8	-4.16	80.9	82.9
COCc1cc(C)nc(N2CCN(c3ccccc3)CC2)c1C#N	97.8	88.3	103.6	-4.47*	99.3	97.0
Cc1cccc(NC(=O)c2cccc(NS(=O)(=O)c3ccc(Cl)cc3)c2)c1	98.7	.	.	-9.59*	.	95.9
Cc1ccc(C(=O)C2C(c3ccc(-c4ccccc4[N+](=O)[O-])o3)NC(=O)NC2(O)C(F)(F)F)cc1 (centres undefined)	.	.	.	-7.1*	.	.
Cc1ccc(NC(=O)Cn2c(=O)oc3cc(S(=O)(=O)N4CCC(C)CC4)ccc32)cc1C	81.0	16.9*	77.4	-5.87*	88.8	99.0
Cc1ccc([N+](=O)[O-])cc1NC(=O)CN(C(=O)c1ccc(Cl)cc1)C1CCCCC1	41.0	.	.	-9.36*	.	23.7
O=C(CCc1nc(-c2ccccc2)no1)NCc1cccnc1	94.6	89.7	94.7	-0.14	95.1	99.9
CCN(CC)S(=O)(=O)c1cccc(C(=O)Nc2ccc(C#N)cc2)c1	16.7	80.2	86.3	-1.46	.	19.1
O=C1/C(=C/c2cccnc2)CCC/C1=C\c1cccnc1	1.9*	.	.	.	.	1.1*
Cc1ccc(NS(=O)(=O)c2cc(C(=O)NCCSc3ccc(C)cc3)ccc2C)cc1	33.7	.	.	-4.43*	.	30.9
CS(=O)(=O)N1CCc2cc(-c3csc(NC(=O)Cc4ccccc4)n3)ccc21	14.3	79.0	83.5	-2.79	101.0	13.1
Cc1ccc(SCCC(=O)NCCSCc2ccccc2C)cc1	100.2	.	.	-7.65*	.	91.3
CCOC(=O)c1[nH]c2ccc(OC)cc2c1NC(=O)c1ccc2c(c1)OCO2	87.2	68.8	90.3	-3.05	97.0	79.0
